From ChEMBL document CHEMBL3046809, “Plant tissue distribution and chemical inactivation of six carnation viruses” (Crop Prot, 2007) come the findings set out here.

Holding throughout (type): functional, organism-based
Assay [1] deals with Carnation mottle virus. As to the kind of experiment: Antiviral activity against Carnation mottle virus infected compound-treated sap in Saponaria vaccaria at 5% incubated for 60 secs prior to inoculation measured after 6 weeks in green house conditions by non-isotopic molecular hybridisation assay. An outline of the steps: (§1)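 Infected leaves ground in 30 mM phosphate buffer pH 7.0 with 0.5% PVP (1 g/5 ml) and clarified. Sap mixed 1:1 with chemical solution for 60 s; listed concentrations are final, after extract dilution. Buffer-only sap served as control. Treated sap rub-inoculated with carborundum onto three S. vaccaria cv. 'Pink Beauty' plants. Plants held in a greenhouse up to 6 weeks; infection scored by non-isotopic hybridisation.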

Assay [2] has as its system Carnation vein mottle virus. Description: Antiviral activity against Carnation vein mottle virus infected compound-treated sap in Saponaria vaccaria at 5% incubated for 60 secs prior to inoculation measured after 6 weeks in green house conditions by non-isotopic molecular hybridisation assay. The gist of the method:
as §1

Assay [3] deals with Carnation latent virus. As to the kind of experiment: Antiviral activity against Carnation latent virus infected compound-treated sap in Saponaria vaccaria at 5% incubated for 60 secs prior to inoculation measured after 6 weeks in green house conditions by non-isotopic molecular hybridisation assay. An outline of the steps: as §1
The subject of assay [4] is Carnation Italian ringspot virus. As to the kind of experiment: Antiviral activity against Carnation Italian ringspot virus infected as compound-treated sap in Saponaria vaccaria at 5% incubated for 60 secs prior to inoculation measured after 6 weeks in green house conditions by non-isotopic molecular hybridisation assay. An outline of the steps:
as §1

Assay [5] has as its system Carnation etched ring virus. Description: Antiviral activity against Carnation etched ring virus infected compound-treated sap in Saponaria vaccaria at 5% incubated for 60 secs prior to inoculation measured after 6 weeks in green house conditions by non-isotopic molecular hybridisation assay. An outline of the steps:
as §1

In assay [6] the test system is Carnation ringspot virus. As to the kind of experiment: Antiviral activity against Carnation ringspot virus infected compound-treated sap in Saponaria vaccaria at 5% incubated for 60 secs prior to inoculation measured after 6 weeks in green house conditions by non-isotopic molecular hybridisation assay. An outline of the steps:
as §1

The subject of assay [7] is Carnation etched ring virus. As to the kind of experiment: Antiviral activity against Carnation etched ring virus infected compound-treated sap in Saponaria vaccaria at 3% incubated for 60 secs prior to inoculation measured after 6 weeks in green house conditions by non-isotopic molecular hybridisation assay. An outline of the steps: as §1
Assay [8] deals with Carnation Italian ringspot virus. Description: Antiviral activity against Carnation Italian ringspot virus infected compound-treated sap in Saponaria vaccaria at 7% incubated for 60 secs prior to inoculation measured after 6 weeks in green house conditions by non-isotopic molecular hybridisation assay. The gist of the method: as §1
Assay [9] has the same test system. Description: Antiviral activity against Carnation Italian ringspot virus infected as compound-treated sap in Saponaria vaccaria at 3% incubated for 60 secs prior to inoculation measured after 6 weeks in green house conditions by non-isotopic molecular hybridisation assay. The gist of the method: as §1
Assay [10] deals with Carnation vein mottle virus. Description: Antiviral activity against Carnation vein mottle virus infected compound-treated sap in Saponaria vaccaria at 3% incubated for 60 secs prior to inoculation measured after 6 weeks in green house conditions by non-isotopic molecular hybridisation assay. An outline of the steps:
as §1

Assay [11] relates to Carnation ringspot virus. Description: Antiviral activity against Carnation ringspot virus infected compound-treated sap in Saponaria vaccaria at 3% incubated for 60 secs prior to inoculation measured after 6 weeks in green house conditions by non-isotopic molecular hybridisation assay. The gist of the method:
as §1

Assay [12] deals with Carnation mottle virus. Description: Antiviral activity against Carnation mottle virus infected compound-treated sap in Saponaria vaccaria at 3% incubated for 60 secs prior to inoculation measured after 6 weeks in green house conditions by non-isotopic molecular hybridisation assay. An outline of the steps: as §1
In assay [13] the test system is Carnation latent virus. Description: Antiviral activity against Carnation latent virus infected compound-treated sap in Saponaria vaccaria at 7% incubated for 60 secs prior to inoculation measured after 6 weeks in green house conditions by non-isotopic molecular hybridisation assay. An outline of the steps: as §1
Assay [14] has as its system Carnation latent virus. As to the kind of experiment: Antiviral activity against Carnation latent virus infected compound-treated sap in Saponaria vaccaria at 3% incubated for 60 secs prior to inoculation measured after 6 weeks in green house conditions by non-isotopic molecular hybridisation assay. The gist of the method:
as §1

The subject of assay [15] is Carnation vein mottle virus. Description: Antiviral activity against Carnation vein mottle virus infected compound-treated sap in Saponaria vaccaria at 7% incubated for 60 secs prior to inoculation measured after 6 weeks in green house conditions by non-isotopic molecular hybridisation assay. The gist of the method: as §1
The test system of assay [16] is Carnation ringspot virus. Description: Antiviral activity against Carnation ringspot virus infected compound-treated sap in Saponaria vaccaria at 7% incubated for 60 secs prior to inoculation measured after 6 weeks in green house conditions by non-isotopic molecular hybridisation assay. The gist of the method:
as §1

The test system of assay [17] is Carnation mottle virus. As to the kind of experiment: Antiviral activity against Carnation mottle virus infected compound-treated sap in Saponaria vaccaria at 7% incubated for 60 secs prior to inoculation measured after 6 weeks in green house conditions by non-isotopic molecular hybridisation assay. The gist of the method:
as §1

Assay [18] relates to Carnation etched ring virus. Description: Antiviral activity against Carnation etched ring virus infected compound-treated sap in Saponaria vaccaria at 7% incubated for 60 secs prior to inoculation measured after 6 weeks in green house conditions by non-isotopic molecular hybridisation assay. The gist of the method: as §1

The structures appear in SMILES notation. The source made the active and inactive calls. The calls are words filed in the database; no cut-off is given here.

Turning to `O=P([O-])([O-])O.[Na+].[Na+]`, the result in assay [1], in [3], in assay [4], in assay [5] and in [6] was inactive. Besides, the outcome in assay [2] was Active.

As to `OCl`, the result in [7], in [8], in assay [10], in assay [2], in assay [3] and in assay [4] was Active. Moreover, the result in assay [5], in assay [13], in assay [14], in assay [15], in [16] and in [17] was Active. Moreover, in assay [18], the result was Active. Besides, the outcome in assay [9], in assay [1], in assay [11], in assay [12] and in assay [6] was inactive.
